Laboratory results taken from PMC10694828 (RSC Advances, 2023).

Key:
recombinant human MAO-A = molecular target: T1, recombinant human MAO-A (Homo sapiens, UniProt P21397); experiment: MAO-A inhibition, continuous assay with kynuramine; assay type: biochemical; conditions: for remaining activity at 10 µM: read-out: Residual activity at 10 μM (%) MAO-A
T1 sequence (P21397 1-527): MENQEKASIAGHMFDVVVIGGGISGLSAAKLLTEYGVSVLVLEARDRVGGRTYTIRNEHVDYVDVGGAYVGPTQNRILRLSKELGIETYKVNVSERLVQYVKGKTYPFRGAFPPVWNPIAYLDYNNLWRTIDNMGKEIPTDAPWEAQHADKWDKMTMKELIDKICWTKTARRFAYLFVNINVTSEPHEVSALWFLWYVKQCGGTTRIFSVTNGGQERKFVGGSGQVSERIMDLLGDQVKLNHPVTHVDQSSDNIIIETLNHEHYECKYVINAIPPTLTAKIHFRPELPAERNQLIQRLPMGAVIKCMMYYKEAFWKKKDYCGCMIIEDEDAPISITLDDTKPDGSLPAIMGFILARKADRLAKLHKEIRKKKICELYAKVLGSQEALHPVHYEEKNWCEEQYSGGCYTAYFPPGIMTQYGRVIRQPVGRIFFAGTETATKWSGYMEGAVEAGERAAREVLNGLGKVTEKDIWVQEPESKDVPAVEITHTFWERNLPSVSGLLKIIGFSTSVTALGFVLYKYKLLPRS

MAO-B [1] = molecular target: T2, MAO-B (Homo sapiens, UniProt P27338); experiment: MAO-B inhibition, continuous assay with benzylamine; assay type: biochemical; conditions: for SI (selectivity index for MAO-B compared to MAO-A): (IC50 of MAO-A)/(IC50 of MAO-B); for remaining activity at 10 µM: read-out: Residual activity at 10 μM (%) MAO-B
T2 sequence (P27338 1-520): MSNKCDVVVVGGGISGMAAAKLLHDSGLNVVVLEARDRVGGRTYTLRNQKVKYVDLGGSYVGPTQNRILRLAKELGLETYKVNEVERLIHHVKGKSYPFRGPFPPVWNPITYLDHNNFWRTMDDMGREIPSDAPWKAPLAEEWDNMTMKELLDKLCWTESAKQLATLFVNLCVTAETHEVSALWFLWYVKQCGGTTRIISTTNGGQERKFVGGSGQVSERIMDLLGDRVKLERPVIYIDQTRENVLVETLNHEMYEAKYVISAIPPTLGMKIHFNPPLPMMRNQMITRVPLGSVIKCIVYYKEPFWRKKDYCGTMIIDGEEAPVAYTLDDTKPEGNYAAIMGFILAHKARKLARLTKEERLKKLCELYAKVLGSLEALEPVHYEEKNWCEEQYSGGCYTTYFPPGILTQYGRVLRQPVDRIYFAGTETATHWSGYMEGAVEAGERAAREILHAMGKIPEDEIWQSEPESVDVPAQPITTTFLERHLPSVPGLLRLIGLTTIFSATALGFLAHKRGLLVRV

MAO-B [2] = molecular target: T2, MAO-B; experiment: Reversibility of MAO-B inhibition by dialysis; assay type: biochemical; conditions: for Reversibility of MAO-B inhibition: dialysis; for Relative MAO-B activity, undialyzed (AU) / Relative MAO-B activity, dialyzed (AD): ~2.0 times IC50, 30 min preincubation; for Relative MAO-B activity, dialyzed (AD): dialyzed 6 h with two buffer changes
MAO-B [3] = molecular target: T2, MAO-B; experiment: Enzyme kinetics of MAO-B inhibition; assay type: biochemical; conditions: for Inhibition type for MAO-B: Lineweaver–Burk plots
In short: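 Recombinant human MAO-B. Activity was followed continuously by absorbance at 250 nm with benzylamine as substrate at five concentrations (0.0375–0.60 […]). Three inhibitor concentrations were tested against each substrate level. The inhibition pattern and Ki came from Lineweaver–Burk plots and from secondary plots of slope versus inhibitor concentration.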

PAMPA for BBB permeation = assay type: in vitro ADME; conditions: for Papp: PAMPA; for Experimental Pe / Prediction (CNS permeation): PAMPA-BBB
In short: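 Passive BBB permeation by PAMPA on a filter membrane with 0.45 micron pores, 125 microns thick. Drug concentrations in donor, receiver and reference wells were measured by UV spectroscopy. Pe (10−6 cm s−1) was calculated as […]. Pe > 4.00 was classed CNS+ (high permeation).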

IC50 (recombinant human MAO-A)	remaining activity at 10 µM (recombinant human MAO-A)	IC50 (MAO-B [1])	SI (selectivity index for MAO-B compared to MAO-A) (MAO-B [1])	remaining activity at 10 µM (MAO-B [1])	Reversibility of MAO-B inhibition (MAO-B [2])	Relative MAO-B activity, undialyzed (AU) (MAO-B [2])	Relative MAO-B activity, dialyzed (AD) (MAO-B [2])	Ki (MAO-B [3])	Inhibition type for MAO-B (MAO-B [3])	Papp (PAMPA for BBB permeation)	Experimental Pe (PAMPA for BBB permeation)	SMILES	Prediction (CNS permeation) (PAMPA for BBB permeation)
6.824 ± 0.049 µM	38.78 ± 0.25%	0.124 ± 0.007 µM	55.03	-8.77 ± 0.14%	reversible	31.61%	83.77%	0.055 ± 0.01 µM	competitive	4.93 ± 0.13 ×10⁻⁶ cm/s	higher than 4.0 ×10^−6 cm s^−1	O=C1Nc2ccccc2/C1=N/N=Cc1ccc(OCc2ccccc2)cc1 [ISB1, (3Z)-3-((4-(benzyloxy)benzylidene)hydrazineylidene)indolin-2-one]	CNS+ (Pe (10^−6 cm s^−1) > 4.00: CNS+ (high permeation))
> 40 µM	74.5 ± 0.95%	13.9 ± 0.204 µM	>2.87	59.6 ± 1.11%	–	–	–	–	–	–	–	O=C1Nc2ccc(F)cc2C1=NN=Cc1ccc(OCc2ccccc2)cc1 [ISB3]	–
1.57 ± 0.048 µM	4.84 ± 1.61%	0.54 ± 0.029 µM	2.91	1.99 ± 0.86%	–	–	–	–	–	–	–	O=C1Nc2ccccc2C1=NN=Cc1cccc(OCc2ccccc2)c1 [ISBB1]	–
0.678 ± 0.006 µM	4.17 ± 0.32%	0.135 ± 0.002 µM	–	-3.03 ± 0.24%	reversible	31.42%	79.32%	0.069 ± 0.025 µM	competitive	4.09 ± 0.24 ×10⁻⁶ cm/s	higher than 4.0 ×10^−6 cm s^−1	O=C1Nc2ccccc2/C1=N/N=Cc1ccc(OCc2cccc(F)c2)cc1 [ISFB1, (3Z)-3-((4-((3-fluorobenzyl)oxy)benzylidene)hydrazineylidene)indolin-2-one]	CNS+ (Pe (10^−6 cm s^−1) > 4.00: CNS+ (high permeation))
> 40 µM	88.5 ± 1.38%	16 ± 0.308 µM	>2.49	57.6 ± 1.1%	–	–	–	–	–	–	–	O=C1Nc2ccc(Br)cc2C1=NN=Cc1ccc(OCc2cccc(F)c2)cc1 [ISFB2]	–
